ChEMBL document CHEMBL1127630, “New dual inhibitors of neutral endopeptidase and angiotensin-converting enzyme: rational design, bioavailability, and pharmacological responses in experimental hypertension” (J Med Chem, 1994)

Legend:
[1] = molecular target: T1, Angiotensin-converting enzyme (Mus musculus) (UniProt P09470); assay: Inhibition of lung Angiotensin Converting Enzyme (ACE) in mouse at a dose of 2.6*10e-5 mol/kg after 20 min oral administration
T1 sequence (whole entry): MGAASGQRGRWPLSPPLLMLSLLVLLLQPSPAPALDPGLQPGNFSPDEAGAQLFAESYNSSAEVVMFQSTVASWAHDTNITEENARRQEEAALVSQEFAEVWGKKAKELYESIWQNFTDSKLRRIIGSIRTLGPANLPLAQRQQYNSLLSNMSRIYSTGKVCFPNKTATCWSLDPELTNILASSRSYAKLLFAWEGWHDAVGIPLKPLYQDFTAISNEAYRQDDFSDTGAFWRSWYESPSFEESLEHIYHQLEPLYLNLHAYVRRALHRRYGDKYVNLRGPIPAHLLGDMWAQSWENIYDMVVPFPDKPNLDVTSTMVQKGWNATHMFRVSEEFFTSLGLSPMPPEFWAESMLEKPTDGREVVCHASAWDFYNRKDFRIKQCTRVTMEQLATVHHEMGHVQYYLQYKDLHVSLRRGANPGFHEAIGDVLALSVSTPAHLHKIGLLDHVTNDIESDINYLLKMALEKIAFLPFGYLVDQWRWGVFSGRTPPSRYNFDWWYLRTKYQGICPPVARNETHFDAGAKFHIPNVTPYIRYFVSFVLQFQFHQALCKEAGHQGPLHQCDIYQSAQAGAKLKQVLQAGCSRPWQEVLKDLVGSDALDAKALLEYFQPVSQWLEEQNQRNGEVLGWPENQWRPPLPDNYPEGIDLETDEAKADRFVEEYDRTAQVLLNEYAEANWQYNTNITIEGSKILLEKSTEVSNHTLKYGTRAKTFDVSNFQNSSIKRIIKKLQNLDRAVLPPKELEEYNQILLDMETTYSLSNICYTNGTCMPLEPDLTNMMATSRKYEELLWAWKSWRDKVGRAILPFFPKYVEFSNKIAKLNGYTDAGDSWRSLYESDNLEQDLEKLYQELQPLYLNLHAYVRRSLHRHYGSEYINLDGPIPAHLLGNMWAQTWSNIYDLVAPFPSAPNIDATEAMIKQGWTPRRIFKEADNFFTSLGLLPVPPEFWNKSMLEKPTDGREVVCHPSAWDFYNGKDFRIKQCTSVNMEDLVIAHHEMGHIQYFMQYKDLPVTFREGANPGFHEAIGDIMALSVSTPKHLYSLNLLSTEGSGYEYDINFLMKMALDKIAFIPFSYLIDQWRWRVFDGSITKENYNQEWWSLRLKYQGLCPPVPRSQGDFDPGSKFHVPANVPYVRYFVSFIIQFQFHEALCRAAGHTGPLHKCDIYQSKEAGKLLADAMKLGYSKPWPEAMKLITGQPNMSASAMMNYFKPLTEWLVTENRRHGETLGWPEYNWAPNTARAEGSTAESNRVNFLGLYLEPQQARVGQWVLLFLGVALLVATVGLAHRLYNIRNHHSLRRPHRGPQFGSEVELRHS
Method in brief: (§1)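 Prescreen in mice: single oral dose of 2.6 X 10-5 mol/kg of prodrug (thioacetyl and benzyl ester protected, tested as stereoisomer mixtures). Inhibition of binding of a tritiated ACE probe to lung measured 20 and 60 min after dosing. Mean ± SEM of three experiments, three mice each.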

[2] = molecular target: T1, Angiotensin-converting enzyme (Mus musculus); assay: In vivo inhibition of lung Angiotensin Converting Enzyme (ACE) in mouse at a dose of 2.6*10e-5 mol/kg after 60 min oral administration; assay type: functional, organism-based; method in brief: as §1
[3] = molecular target: T2, Angiotensin-converting enzyme (Mus musculus, UniProt P09470); assay: Inhibitory potency against angiotensin converting enzyme by displacement of [3H]trandolaprilate binding in mouse lung
T2 sequence (P09470 whole entry): T1 sequence (whole entry)

[4] = molecular target: T1, Angiotensin-converting enzyme (Mus musculus); assay: In vivo inhibition of lung ACE was observed at 120 min after oral administration of the compound; assay type: functional, organism-based; parameters: concentration or dose not given beside the values
Mus musculus = assay: In vivo inhibition of lung ACE was observed at 60 min after oral administration; assay type: functional; parameters: concentration or dose not given beside the values
[5] = molecular target: T3, Neprilysin (Mus musculus) (UniProt Q61391); assay: Inhibition of Neutral Endopeptidase activity was measured by using the displacement of [3H]-HACBOGly from mouse kidney after 1 hr oral administration; parameters: scale not given: the % may be the effect or the level left
T3 sequence (whole entry): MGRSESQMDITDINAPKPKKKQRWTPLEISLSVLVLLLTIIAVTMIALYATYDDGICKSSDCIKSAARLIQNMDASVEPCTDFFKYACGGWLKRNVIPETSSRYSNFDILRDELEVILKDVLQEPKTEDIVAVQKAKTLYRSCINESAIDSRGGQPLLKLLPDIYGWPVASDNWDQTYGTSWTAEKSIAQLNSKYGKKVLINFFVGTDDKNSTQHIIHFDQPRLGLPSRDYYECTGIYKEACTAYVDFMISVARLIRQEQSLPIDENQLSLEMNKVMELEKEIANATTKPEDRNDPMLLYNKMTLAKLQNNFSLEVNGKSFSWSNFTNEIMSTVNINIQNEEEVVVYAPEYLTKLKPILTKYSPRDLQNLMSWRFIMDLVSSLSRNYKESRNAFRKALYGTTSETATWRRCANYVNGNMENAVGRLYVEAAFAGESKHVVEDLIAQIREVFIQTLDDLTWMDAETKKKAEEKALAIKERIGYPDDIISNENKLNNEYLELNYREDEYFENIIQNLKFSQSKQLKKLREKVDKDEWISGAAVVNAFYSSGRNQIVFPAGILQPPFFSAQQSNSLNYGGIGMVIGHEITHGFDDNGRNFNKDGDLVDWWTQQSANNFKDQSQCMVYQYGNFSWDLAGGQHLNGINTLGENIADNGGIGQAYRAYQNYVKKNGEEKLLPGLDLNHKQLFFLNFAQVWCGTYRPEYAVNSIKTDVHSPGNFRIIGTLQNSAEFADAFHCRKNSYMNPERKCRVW
Method in brief: (§2)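 Mice dosed orally at 2.6 X 10-6 mol/kg in 10% ethanol/10% cremophor/80% water. [3H]HACBOGly (1 uCi) injected iv at intervals after dosing. Kidneys taken 15 min later, homogenized in 50 mM Tris-HCl pH 7.4 at 4 °C and filtered, radioactivity counted. Inhibition expressed as percent displacement versus control. Nonspecific binding defined with coinjected retrothiorphan (10.000 eq).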

[6] = molecular target: T3, Neprilysin (Mus musculus); assay: Inhibition of Neutral Endopeptidase activity was measured by using the displacement of [3H]HACBOGly from mouse kidney after 2 hr oral administration; parameters: scale not given: the % may be the effect or the level left; method in brief: as §2
[7] = molecular target: T1, Angiotensin-converting enzyme (Mus musculus); assay: In vivo inhibition of lung ACE was observed at 30 min after oral administration of the compound; assay type: organism-based; parameters: concentration or dose not given beside the values
[8] = molecular target: T3, Neprilysin (Mus musculus); assay: Inhibition of Neutral Endopeptidase activity was measured by using the displacement of [3H]HACBOGly from mouse kidney after 4 hr oral administration; parameters: scale not given: the % may be the effect or the level left; method in brief: as §2
[9] = molecular target: T1, Angiotensin-converting enzyme (Mus musculus); assay: In vivo inhibition of lung ACE was observed at 240 min after oral administration of the compound; assay type: functional, organism-based; parameters: concentration or dose not given beside the values

CC(=O)SCC(C(=O)N[C@@H](Cc1ccc(O)cc1)C(=O)OCc1ccccc1)C(C)c1ccccc1 (stereo not given in full)
inhibition [1]: 20%
inhibition [2]: 7%

COc1ccc(C(C)C(CSC(C)=O)C(=O)N[C@@H](Cc2ccc(OC(C)=O)cc2)C(=O)OCc2ccccc2)cc1 (stereo not given in full)
inhibition [1]: 14%
inhibition [2]: 33%

COc1cc(C(C)C(CS)C(=O)NC(Cc2ccc(O)cc2)C(=O)O)ccc1O (stereo not given)
IC50 [3]: 0.014 µM

CCCCC(NC(=O)C(CS)C(C)c1ccccc1)C(=O)O (stereo not given)
IC50 [3]: 0.007 µM

CC(c1ccccc1)C(CS)C(=O)NCC(=O)O (stereo not given)
IC50 [3]: 0.032 µM

CC(c1ccc(N)cc1)C(CS)C(=O)NC(Cc1ccc(O)cc1)C(=O)O (stereo not given)
IC50 [3]: 0.012 µM

C[C@H](NC(=O)[C@H](CS)[C@@H](C)c1ccccc1)C(=O)O (stereo in doubt; 44b)
Ki [3]: 0.016 µM

COc1ccc(C(C)C(CS)C(=O)NC(Cc2ccc(O)cc2)C(=O)O)cc1OC (stereo not given)
IC50 [3]: 0.004 µM

CC(C)C(NC(=O)C(CS)C(C)c1ccccc1)C(=O)O (stereo not given)
IC50 [3]: 0.1 µM

C[C@@H](c1ccccc1)[C@@H](CS)C(=O)N[C@@H](Cc1ccccc1)C(=O)O (stereo in doubt; 48c)
Ki [3]: 0.0019 µM

CC(C)CC(NC(=O)C(CS)C(C)c1ccccc1)C(=O)O (stereo not given)
IC50 [3]: 0.019 µM

CCCC[C@H](NC(=O)C(CSC(C)=O)C(C)c1ccccc1)C(=O)OCc1ccccc1 (stereo not given in full)
inhibition [1]: 34%
inhibition [2]: 41%

C[C@H](c1ccccc1)[C@@H](CS)C(=O)N[C@@H](Cc1ccccc1)C(=O)O
Ki [3]: 0.01 µM

C[C@H](NC(=O)[C@H](CS)[C@@H](C)c1ccccc1)C(=O)O (stereo in doubt; 44c)
Ki [3]: 0.0045 µM

CC(c1ccccc1)C(CS)C(=O)N[C@@H](C)C(=O)O (stereo not given in full)
IC50 [3]: 0.02 µM

CC(c1ccccc1)C(CS)C(=O)NC(Cc1ccc(O)cc1)C(=O)O (stereo not given)
IC50 [3]: 0.0043 µM

CCC(c1ccccc1)C(CS)C(=O)NC(Cc1ccc(O)cc1)C(=O)O (stereo not given)
IC50 [3]: 0.11 µM

CC[C@H](NC(=O)C(CSC(=O)c1ccccc1)C(C)c1ccccc1)C(=O)O (stereo not given in full)
Control [4]: 39%
Control (Mus musculus): 57%
Control [5]: 100%
Control [6]: 97%
Control [7]: 73%
Control [8]: 73%
Control [9]: 30%

CC(NC(=O)C(CS)C(C)c1ccc(F)c(F)c1)C(=O)O (stereo not given)
IC50 [3]: 0.005 µM

C[C@@H](c1ccccc1)[C@@H](CS)C(=O)N[C@@H](Cc1ccccc1)C(=O)O (stereo in doubt; 48b)
Ki [3]: 0.015 µM

C[C@@H](c1ccccc1)[C@@H](CS)C(=O)N[C@@H](Cc1ccccc1)C(=O)O (stereo in doubt; 48a)
Ki [3]: 0.026 µM
